# Results from ChEMBL document CHEMBL4190344, “Synthesis of substituted phenanthrene-9-benzimidazole conjugates: Cytotoxicity evaluation and apoptosis inducing studies” (Eur J Med Chem, 2017).
# The source made the active and inactive calls. No cut-off for these calls is given here.
# Assays:
# PC-3 [1] = assay: Cell cycle arrest in human PC3 cells assessed as accumulation at G2/M phase at 2.5 uM incubated for 24 hrs by propidium iodide staining based flow cytometry (reference value: 25.96%); type: functional
# BT-549 = assay: Cytotoxicity in human BT549 cells incubated for 48 hrs by MTT assay; type: functional, cell-based; details: BT-549, 48 h
# In short: (§1)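 Cells (1 × 10^4/well) were seeded in medium with 10% FBS and left 24 h at 37 °C. Compound diluted in medium was then added, alongside a vehicle control, for 48 h. MTT (5 mg/mL stock) was added for 4 h, formazan dissolved in DMSO and absorbance read at 570 nm. IC50 taken as the concentration giving 50% inhibition.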
# PC-3 [2] = assay: Induction of cell death in human PC3 cells assessed as induction of chromatin condensation at 10 uM incubated for 48 hrs by acridine orange and ethidium bromide staining based fluorescence microscopy; type: functional
# In short: (§2)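 PC-3 cells (1 × 10^6 cells/mL) were treated with compound and kept 48 h at 37 °C, 5% CO2. Acridine orange and ethidium bromide (10 µg/mL) were added in equal volumes. After 10 min, cells were imaged by fluorescence microscopy (ex 488/em 550 nm, 200×).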
# MDA-MB-453 = assay: Cytotoxicity in human MDA-MB-453 cells incubated for 48 hrs by MTT assay; type: functional, cell-based; details: MDA-MB-453, 48 h; in short: as §1
# PC-3 [3] = assay: Cell cycle arrest in human PC3 cells assessed as accumulation at G2/M phase at 5 uM incubated for 24 hrs by propidium iodide staining based flow cytometry (reference value: 25.96%); type: functional
# PC-3 [4] = assay: Induction of mitochondrial membrane potential loss in human PC3 cells assessed as JC1 aggregate level at 5 uM incubated for 24 hrs by JC1 staining based flow cytometry (reference value: 76.94%); type: functional
# PC-3 [5] = assay: Cell cycle arrest in human PC3 cells assessed as accumulation at G0/G1 phase at 2.5 uM incubated for 24 hrs by propidium iodide staining based flow cytometry (reference value: 56.67%); type: functional
# PC-3 [6] = assay: Induction of mitochondrial membrane potential loss in human PC3 cells incubated for 24 hrs by JC1 staining based flow cytometry (reference value: 76.94%); type: functional, cell-based
# PC-3 [7] = assay: Cytotoxicity in human PC3 cells incubated for 48 hrs by MTT assay; type: functional, cell-based; details: PC-3, 48 h; in short: as §1
# PC-3 [8] = assay: Induction of apoptosis in human PC3 cells incubated for 24 hrs by annexin V-FITC/propidium iodide dual staining based flow cytometry; type: functional, cell-based
# In short: (§3)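 PC-3 cells were grown 24 h, then treated 24 h at 2.5, 5.0 or 10 µM. Cells were trypsinised, washed twice in ice-cold PBS and stained in binding buffer with Annexin V-FITC followed by propidium iodide at room temperature in the dark. 10,000 cells per sample were run on a flow cytometer, with quadrants scored as live, early apoptotic, late apoptotic or necrotic.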
# PC-3 [9] = assay: Induction of apoptosis in human PC3 cells assessed as viable cells level at 10 uM incubated for 24 hrs by annexin V-FITC/propidium iodide dual staining based flow cytometry (reference value: 76.73%); type: functional; in short: as §3
# PC-3 [10] = assay: Induction of mitochondrial membrane potential loss in human PC3 cells assessed as JC1 aggregate level at 2.5 uM incubated for 24 hrs by JC1 staining based flow cytometry (reference value: 76.94%); type: functional
# PC-3 [11] = assay: Induction of apoptosis in human PC3 cells assessed as late apoptotic cells level at 5 uM incubated for 24 hrs by annexin V-FITC/propidium iodide dual staining based flow cytometry (reference value: 10.92%); type: functional; in short: as §3
# PC-3 [12] = assay: Induction of cell death in human PC3 cells assessed as induction of cell shrinkage at 10 uM incubated for 48 hrs by acridine orange and ethidium bromide staining based fluorescence microscopy; type: functional; in short: as §2
# PC-3 [13] = assay: Induction of apoptosis in human PC3 cells assessed as induction of horse-shoe shaped nuclei formation at 2.5 to 10 uM incubated for 48 hrs by DAPI staining based fluorescence microscopy; type: functional, cell-based
# In short: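 Compound-treated PC-3 cells were PBS-washed, permeabilised with 0.1% Tween 20 for 10 min and stained with 1 µM DAPI. Nuclear morphology was viewed by fluorescence microscopy at ex 359/em 461 nm, 200×.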
# PC-3 [14] = assay: Cell cycle arrest in human PC3 cells assessed as accumulation at G0/G1 phase at 2.10 uM incubated for 24 hrs by propidium iodide staining based flow cytometry (reference value: 106.67%); type: functional
# PC-3 [15] = assay: Induction of mitochondrial membrane potential loss in human PC3 cells assessed as JC1 monomer level at 5 uM incubated for 24 hrs by JC1 staining based flow cytometry (reference value: 22.8%); type: functional
# Calf thymus DNA = assay: Binding affinity to calf thymus DNA assessed as increase in relative viscosity of DNA-compound complex at 5 uM by viscometry; type: nucleic-acid assay; details: Bos taurus
# In short: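 Viscosity titration of test compound (5 µM) into CT-DNA (50 µM) in 100 mM Tris-HCl pH 7.0. Rolling-ball viscometer, ball fall time read at angles of 20° to 70°, Peltier-held temperature, viscosity calculated at 25 °C.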
# PC-3 [16] = assay: Cell cycle arrest in human PC3 cells assessed as accumulation at subG1 phase at 2.5 uM incubated for 24 hrs by propidium iodide staining based flow cytometry (reference value: 1.71%); type: functional
# PC-3 [17] = assay: Cell cycle arrest in human PC3 cells assessed as accumulation at S phase at 5 uM incubated for 24 hrs by propidium iodide staining based flow cytometry (reference value: 13.92%); type: functional
# PC-3 [18] = assay: Cytotoxicity in human PC3 cells assessed as reduction in cell viability at 2.5 to 10 uM incubated for 48 hrs by phase contrast microscopy; type: functional, cell-based
# In short: (§4)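 PC-3 cells at 1 × 10^5 cells/mL adhered overnight, then received compound at 2.5, 5.0 or 10.0 µM. After 48 h, morphology (viable cell number, nuclear shrinkage, detachment) was imaged by phase contrast microscopy.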
# PC-3 [19] = assay: Induction of apoptosis in human PC3 cells assessed as necrotic cells level at 10 uM incubated for 24 hrs by annexin V-FITC/propidium iodide dual staining based flow cytometry (reference value: 0.59%); type: functional; in short: as §3
# PC-3 [20] = assay: Induction of morphological changes in human PC3 cells assessed as increase in cell detachment at 2.5 to 10 uM incubated for 48 hrs by phase contrast microscopy; type: functional, cell-based; in short: as §4
# PC-3 [21] = assay: Induction of apoptosis in human PC3 cells assessed as early apoptotic cells level at 10 uM incubated for 24 hrs by annexin V-FITC/propidium iodide dual staining based flow cytometry (reference value: 11.76%); type: functional; in short: as §3
# PC-3 [22] = assay: Induction of morphological changes in human PC3 cells assessed as increase in nuclear shrinkage at 2.5 to 10 uM incubated for 48 hrs by phase contrast microscopy; type: functional, cell-based; in short: as §4
# PC-3 [23] = assay: Induction of apoptosis in human PC3 cells assessed as necrotic cells level at 2.5 uM incubated for 24 hrs by annexin V-FITC/propidium iodide dual staining based flow cytometry (reference value: 0.59%); type: functional; in short: as §3
# PC-3 [24] = assay: Induction of mitochondrial membrane potential loss in human PC3 cells assessed as JC1 monomer level at 2.5 uM incubated for 24 hrs by JC1 staining based flow cytometry (reference value: 22.8%); type: functional
# PC-3 [25] = assay: Induction of apoptosis in human PC3 cells assessed as early apoptotic cells level at 2.5 uM incubated for 24 hrs by annexin V-FITC/propidium iodide dual staining based flow cytometry (reference value: 11.76%); type: functional; in short: as §3
smiles,measurement,setting,value
COc1ccc2cc(-c3nc4ccc(F)cc4[nH]3)c3cc(OC)c(OC)cc3c2c1,Activity,PC-3 [1],27.8%
same,IC50,BT-549,13.2 µM
same,Activity,PC-3 [2],Active
same,IC50,MDA-MB-453,6.61 µM
same,Activity,PC-3 [3],29.78%
same,Activity,PC-3 [4],32.38%
same,Activity,PC-3 [5],55.93%
same,Activity,PC-3 [6],Dose-dependent effect
same,IC50,PC-3 [7],6.32 µM
same,Activity,PC-3 [8],Dose-dependent effect
same,Activity,PC-3 [9],27.68%
same,Activity,PC-3 [10],66.43%
same,Activity,PC-3 [11],34.03%
same,Activity,PC-3 [12],Active
same,Activity,PC-3 [13],Active
same,Activity,PC-3 [14],38.61%
same,Activity,PC-3 [15],67.42%
same,Activity,Calf thymus DNA,Active
same,Activity,PC-3 [16],3.08%
same,Activity,PC-3 [17],14.21%
same,Activity,PC-3 [18],Active
same,Activity,PC-3 [19],0.36%
same,Activity,PC-3 [20],Active
same,Activity,PC-3 [21],22.94%
same,Activity,PC-3 [22],Active
same,Activity,PC-3 [23],0.21%
same,Activity,PC-3 [24],33.35%
same,Activity,PC-3 [25],36.2%
